Here are results for two molecules from ChEMBL document CHEMBL2380219, “Physalin A induces apoptotic cell death and protective autophagy in HT1080 human fibrosarcoma cells” (J Nat Prod, 2013).

The subject of series [1] is HT-1080. Nature of the series: Cytotoxicity against human HT1080 cells assessed as growth inhibition after 24 hrs by MTT assay. The class given is functional, cell-based. To be noted: HT-1080, 24 h. (Tetrazolium assays rely on reduction of a dye to a coloured formazan, in cell work by metabolically active cells.)
The test system of series [2] is PBMC. The series is described as follows: Cytotoxicity against human PBMC at 40 to 80 uM after 24 to 48 hrs by MTT assay. The class given is cell-based. In outline: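 hPBMC from fresh blood of three healthy male volunteers, isolated on Ficoll-Hypaque (1.077 g/mL) at 900g for 30 min and washed, then seeded in complete RPMI-1640. Exposed to 10–80 μM for 24 and 48 h, with DMSO below 0.05%. MTT was read at 492 nm after formazan in DMSO. Inhibition % = (control−sample)/(control−blank)×100; mean ± SD, three independent experiments.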

As for `O=c1[nH]cc(F)c(=O)[nH]1` [FLUOROURACIL], in series [1], the IC50 was 70.8 µM. For the same molecule, in series [2], the Activity result is reported as “Non-toxic”.
On the same counts, the results for `CC(=O)O[C@H]1C(=O)[C@@]2(C)[C@H]([C@H](OC(=O)c3ccccc3)[C@]3(O)C[C@H](OC(=O)[C@H](O)[C@@H](NC(=O)c4ccccc4)c4ccccc4)C(C)=C1C3(C)C)[C@]1(OC(C)=O)CO[C@@H]1C[C@@H]2O` [PACLITAXEL] are 6 µM and “Non-toxic”.

One may read the IC50 as the concentration that gives 50% inhibition.
